Results reported in ChEMBL document CHEMBL5537199, “Discovery and SAR Study of Boronic Acid-Based Selective PDE3B Inhibitors from a Novel DNA-Encoded Library” (J Med Chem, 2024).

Key:
[1] = target: cGMP-inhibited 3',5'-cyclic phosphodiesterase 3B (Homo sapiens, UniProt Q13370); assay: Inhibition of full-length PDE3B (M1 to E1112 residues) (unknown origin) using FAM-cAMP as substrate incubated for 120 mins by TR-FRET IMAP assay
Summary of the method: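 Buffer 50 mM Tris-HCl pH 7.5, 8.3 mM MgCl2, 1.7 mM EGTA, 0.05% BSA. Compounds run as a concentration curve with a top final concentration of 100 μM. DMSO and 10 μM trequinsin served as controls. Terbium TR-FRET ratio read at 520:490 nm.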

[2] = target: cGMP-inhibited 3',5'-cyclic phosphodiesterase 3A (Homo sapiens, UniProt Q14432); assay: Inhibition of PDE3A (M1 to Q1141 residues) (unknown origin) using FAM-cAMP as substrate incubated for 45 mins by TR-FRET IMAP assay
cGMP-inhibited 3',5'-cyclic phosphodiesterase 3A, sequence (Q14432 whole entry, the tested form may be a part): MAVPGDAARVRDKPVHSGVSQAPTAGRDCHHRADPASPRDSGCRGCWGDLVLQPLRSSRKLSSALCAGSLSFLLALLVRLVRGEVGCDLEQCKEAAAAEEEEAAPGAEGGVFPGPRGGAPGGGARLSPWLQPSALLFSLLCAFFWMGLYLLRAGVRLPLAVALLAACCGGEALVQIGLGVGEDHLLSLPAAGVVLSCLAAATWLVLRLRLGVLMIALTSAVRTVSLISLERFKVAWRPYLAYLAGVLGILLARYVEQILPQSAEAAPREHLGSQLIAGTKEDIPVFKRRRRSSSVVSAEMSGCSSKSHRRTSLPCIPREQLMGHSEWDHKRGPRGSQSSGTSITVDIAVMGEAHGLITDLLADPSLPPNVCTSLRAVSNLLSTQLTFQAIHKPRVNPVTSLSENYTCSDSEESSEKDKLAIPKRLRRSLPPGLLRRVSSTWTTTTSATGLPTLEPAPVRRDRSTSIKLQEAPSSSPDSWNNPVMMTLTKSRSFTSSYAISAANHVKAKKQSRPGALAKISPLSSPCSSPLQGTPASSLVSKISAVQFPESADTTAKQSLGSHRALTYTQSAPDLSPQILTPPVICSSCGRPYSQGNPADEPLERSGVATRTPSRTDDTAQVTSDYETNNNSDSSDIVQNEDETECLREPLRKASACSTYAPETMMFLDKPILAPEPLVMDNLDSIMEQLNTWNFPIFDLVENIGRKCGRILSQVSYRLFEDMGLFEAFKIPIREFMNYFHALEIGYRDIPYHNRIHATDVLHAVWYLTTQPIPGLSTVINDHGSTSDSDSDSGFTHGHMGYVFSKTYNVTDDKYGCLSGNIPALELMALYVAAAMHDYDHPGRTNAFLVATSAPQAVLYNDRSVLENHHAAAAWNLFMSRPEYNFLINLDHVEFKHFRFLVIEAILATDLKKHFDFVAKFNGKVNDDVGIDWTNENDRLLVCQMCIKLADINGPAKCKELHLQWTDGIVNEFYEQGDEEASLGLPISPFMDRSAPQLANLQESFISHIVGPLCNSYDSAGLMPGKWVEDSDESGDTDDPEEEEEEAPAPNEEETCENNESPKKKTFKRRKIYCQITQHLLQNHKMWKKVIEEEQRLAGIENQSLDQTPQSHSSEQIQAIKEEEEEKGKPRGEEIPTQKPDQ
Summary of the method: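 Full-length PDE3A at 1.6 nM with 50 nM FAM-cAMP, 45 min reaction. Buffer 50 mM Tris-HCl pH 7.5, 8.3 mM MgCl2, 1.7 mM EGTA, 0.05% BSA. Compounds run as a concentration curve with a top final concentration of 100 μM. DMSO and 10 μM trequinsin served as controls. TR-FRET read at Ex 337 nm, Em 520/490 nm.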

[3] = Selectivity ratio of inhibition for PDE3A (M1 to Q1141 residues) (unknown origin) by IMAP assay to inhibition for PDE3B (M1 to E1112 residues) (unknown origin) by IMAP assay
[4] = Selectivity ratio of inhibition for PDE3A (M1 to Q1141 residues) (unknown origin) by RF-MS assay to inhibition for PDE3B (M1 to E1112 residues) (unknown origin) by RF-MS assay

cGMP-inhibited 3',5'-cyclic phosphodiesterase 3B, sequence (Q13370 whole entry, the tested form may be a part): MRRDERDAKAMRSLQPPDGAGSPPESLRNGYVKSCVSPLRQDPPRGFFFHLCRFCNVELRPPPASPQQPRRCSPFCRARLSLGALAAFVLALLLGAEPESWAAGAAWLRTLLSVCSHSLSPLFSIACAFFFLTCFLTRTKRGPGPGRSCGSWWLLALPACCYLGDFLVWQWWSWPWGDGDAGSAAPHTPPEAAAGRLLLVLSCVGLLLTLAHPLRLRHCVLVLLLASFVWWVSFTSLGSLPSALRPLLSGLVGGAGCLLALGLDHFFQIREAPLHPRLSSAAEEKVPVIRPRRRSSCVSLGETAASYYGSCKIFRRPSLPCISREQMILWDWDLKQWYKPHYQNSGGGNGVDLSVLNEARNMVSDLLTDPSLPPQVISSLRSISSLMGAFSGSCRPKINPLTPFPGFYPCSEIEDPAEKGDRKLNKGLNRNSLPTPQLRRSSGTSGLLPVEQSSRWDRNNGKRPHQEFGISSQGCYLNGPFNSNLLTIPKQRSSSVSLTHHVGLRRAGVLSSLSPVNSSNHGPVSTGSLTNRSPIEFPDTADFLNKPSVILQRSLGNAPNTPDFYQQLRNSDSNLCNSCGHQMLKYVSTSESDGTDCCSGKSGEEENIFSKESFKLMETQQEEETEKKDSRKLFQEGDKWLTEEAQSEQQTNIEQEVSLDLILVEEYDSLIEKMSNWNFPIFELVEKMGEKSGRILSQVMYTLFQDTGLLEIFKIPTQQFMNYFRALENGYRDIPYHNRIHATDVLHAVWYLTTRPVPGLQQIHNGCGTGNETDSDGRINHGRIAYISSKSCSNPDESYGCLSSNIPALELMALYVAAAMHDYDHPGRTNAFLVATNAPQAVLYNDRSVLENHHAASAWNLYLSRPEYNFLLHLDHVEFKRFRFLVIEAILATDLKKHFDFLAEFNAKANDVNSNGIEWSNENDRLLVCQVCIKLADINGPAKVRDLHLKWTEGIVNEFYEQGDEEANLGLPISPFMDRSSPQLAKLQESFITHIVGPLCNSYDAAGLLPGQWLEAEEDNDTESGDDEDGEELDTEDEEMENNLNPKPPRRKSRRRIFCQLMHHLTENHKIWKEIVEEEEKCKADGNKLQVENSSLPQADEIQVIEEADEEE

| Compound | IC50 [1] [nM] | IC50 [2] [µM] | Selectivity ratio [3] | Selectivity ratio [4] |
| --- | --- | --- | --- | --- |
| CNC(=O)[C@@H](C)NC(=O)c1cc(NC(=O)c2cc(OC)c3ccc(OC)cc3n2)cc(B(O)O)c1 | 1000 | 25.1 | 24 | 26 |
| CNC(=O)[C@@H](NC(=O)c1cc(NC(=O)c2cc3ccccc3cn2)cc(B(O)O)c1)C1CCCCC1 | 3160 | 3.16 | 1 | 2 |
| CNC(=O)[C@H](NC(=O)c1cc(NC(=O)C(C)Oc2c(C)cccc2C)cc(B(O)O)c1)C1CCCCC1 (stereo partly specified) | 25100 | 79.4 | 3.3 | 4.7 |
| COc1ccc2c(OC)cc(C(=O)Nc3cc(B(O)O)cc(C(=O)N[C@@H]4CCCOC4)c3)nc2c1 |  | 63.1 |  |  |
| COc1ccc2c(OC)cc(C(=O)Nc3cc(B(O)O)cc(C(=O)N[C@H]4CCCOC4)c3)nc2c1 |  | 31.6 |  |  |
| COc1ccc2c(OC)cc(C(=O)Nc3cc(B(O)O)cc(C(=O)NCC(C)C)c3)nc2c1 | 1580 | 25.1 | 14 | 56 |
| COc1ccc2c(OC)cc(C(=O)Nc3cc(B(O)O)cc(C(=O)N4CC(OC5CC5)C4)c3)nc2c1 | 200 | 3.16 | 17 | 75 |
| COc1ccc2c(OC)cc(C(=O)Nc3cc(B(O)O)cc(C(=O)N4CCCC4)c3)nc2c1 | 794 | 31.6 | 46 | 46 |
| COc1ccc2c(OC)cc(C(=O)Nc3cc(B(O)O)cc(C(N)=O)c3)nc2c1 | 2000 | > 100 | > 51 | 45 |
| CNC(=O)[C@H](NC(=O)c1cc(NC(=O)c2cc(Cl)cc3c2OCC(=O)N3)cc(B(O)O)c1)C1CCCCC1 | 1580 | 6.31 | 3.3 | 7 |
| COC(=O)c1cc(NC(=O)c2cc(OC)c3ccc(OC)cc3n2)cc(B(O)O)c1 | 2000 | > 100 | > 52 | > 177 |
| COc1ccc2c(OC)cc(C(=O)Nc3cc(B(O)O)cc(C(=O)NC(C)C)c3)nc2c1 | 1000 | 15.8 | 15 | 42 |
| COC[C@H](NC(=O)c1cc(NC(=O)c2cc(OC)c3ccc(OC)cc3n2)cc(B(O)O)c1)C(C)C | 501 | > 100 | > 190 | 50 |
| CNC(=O)[C@@H](NC(=O)c1cc(NC(=O)c2cc(C)c3c(=O)[nH]c(=O)[nH]c3n2)cc(B(O)O)c1)C1CCCCC1 | 20000 | 15.8 | 0.8 | 1.2 |
| COc1ccc2c(OC)cc(C(=O)Nc3cc(B(O)O)cc(C(=O)NCC(C)OC)c3)nc2c1 (stereo unspecified) | 2000 | 25.1 | 14 | 25 |
| CNC(=O)[C@@H](NC(=O)c1cc(NC(=O)c2cc(OC)c3ccccc3n2)cc(B(O)O)c1)C1CCCCC1 | 158 | 0.251 | 1.6 | 2.3 |
| CNC(=O)[C@@H](NC(=O)c1cc(NC(=O)c2cc(C)cc(C)c2OC)cc(B(O)O)c1)C1CCCCC1 | 316 | 1 | 3.4 | 6.3 |
| CNC(=O)[C@@H](NC(=O)c1cc(NC(=O)c2ccc3cc(OC)ccc3c2)cc(B(O)O)c1)C1CCCCC1 | 31600 | 39.8 | 1.3 | 1.8 |
| CNC(=O)[C@@H](NC(=O)c1cc(NC(=O)c2cc(F)cc3nccnc23)cc(B(O)O)c1)C1CCCCC1 | 6.31 | 0.00501 | 0.7 | 1 |
| CNC(=O)[C@@H](NC(=O)c1cc(NC(=O)c2ccc3ccccc3c2)cc(B(O)O)c1)C1CCCCC1 | 5010 | 1.58 | 0.3 | 0.4 |
| COc1ccc2c(OC)cc(C(=O)Nc3cc(B(O)O)cc(C(=O)N[C@H](C(N)=O)C(C)C)c3)nc2c1 | 316 | 5.01 | 15 | 30 |
| CNC(=O)[C@@H](NC(=O)c1cc(NC(=O)c2ccc3ccccc3n2)cc(B(O)O)c1)C1CCCCC1 | 50.1 | 0.02 | 0.5 | 0.5 |
| COc1ccc2c(OC)cc(C(=O)Nc3cc(B(O)O)cc(C(=O)N[C@@H](C(N)=O)C(C)C)c3)nc2c1 | 2000 | 15.8 | 8.5 | 16 |
| CNC(=O)[C@@H](NC(=O)c1cc(NC(=O)c2cc(OC)c3ccc(OC)cc3n2)cc(B(O)O)c1)C1CCCCC1 | 79.4 | 1 | 12 | 26 |
| CNC(=O)[C@@H](NC(=O)c1cc(NC(=O)c2ccc3ccncc3n2)cc(B(O)O)c1)C1CCCCC1 | 316 | 0.158 | 0.5 | 0.7 |

More lines, now with the values ahead:

| IC50 [1] [nM] | IC50 [2] [µM] | Selectivity ratio [3] | Selectivity ratio [4] | Compound |
| --- | --- | --- | --- | --- |
| 631 | 0.501 | 0.7 | 1 | CNC(=O)[C@@H](NC(=O)c1cc(NC(=O)c2ccc3cccnc3n2)cc(B(O)O)c1)C1CCCCC1 |
| 316 | 12.6 | 43 | 97 | COc1ccc2c(OC)cc(C(=O)Nc3cc(B(O)O)cc(C(=O)N4Cc5ccncc5C4)c3)nc2c1 |
| 2510 | 7.94 | 3 | 5 | COc1ccc2c(OC)cc(C(=O)Nc3cc(B(O)O)cc(C(=O)O)c3)nc2c1 |
| 10000 | 12.6 | 1.4 | 4.2 | COc1ccc2c(OC)cc(C(=O)Nc3cccc(B(O)O)c3)nc2c1 |
| 1000 | 0.794 | 0.8 | 0.9 | CNC(=O)[C@@H](NC(=O)c1cc(NC(=O)c2cc(OC)c3cc(OC)ccc3n2)cc(B(O)O)c1)C1CCCCC1 |
| > 100000 | > 100 |  |  | COc1ccc2c(OC)cc(C(=O)N(C)c3cc(B(O)O)cc(C(=O)NC(C)C)c3)nc2c1 |
| 631 | 0.251 | 0.4 |  | CNC(=O)[C@@H](NC(=O)c1cc(NC(=O)c2cc3c(c(OC)c2)OCC(=O)N3)cc(B(O)O)c1)C1CCCCC1 |
| 20000 | 12.6 | 0.7 | 0.9 | CNC(=O)[C@@H](NC(=O)c1cc(NC(=O)c2cnc3ccccc3c2)cc(B(O)O)c1)C1CCCCC1 |
| 200 | 0.126 | 0.7 | 0.6 | CNC(=O)[C@@H](NC(=O)c1cc(NC(=O)c2ccc3ncccc3n2)cc(B(O)O)c1)C1CCCCC1 |
| 631 | 15.8 | 21 | 62 | COc1ccc2c(OC)cc(C(=O)Nc3cc(B(O)O)cc(C(=O)N(C)Cc4ccccc4)c3)nc2c1 |
| 200 | 0.501 | 2.6 | 3.8 | CCNC(=O)N1CCCCC(NC(=O)c2cc(NC(=O)c3cc(C)cc(C)c3OC)cc(B(O)O)c2)C1 (stereo unspecified) |
| 39800 | 31.6 | 0.8 | 1 | CCNC(=O)N1CCCCC(NC(=O)c2cc(O)cc(NC(=O)c3cc(C)cc(C)c3OC)c2)C1 (stereo unspecified) |
| 794 | 2 | 2.6 | 6.6 | CNC(=O)[C@H](NC(=O)c1cc(NC(=O)c2cc(C)cc(C)c2OC)cc(B(O)O)c1)C1CCCCC1 |
| 50100 | 50.1 | 1 | 1.6 | CNC(=O)[C@H](NC(=O)c1cc(NC(=O)c2cc(OC)ccn2)cc(B(O)O)c1)C1CCCCC1 |
| 10000 | 12.6 | 1 | 1.9 | CNC(=O)[C@@H](NC(=O)c1cc(NC(=O)c2ccc3ccc(OC)cc3c2)cc(B(O)O)c1)C1CCCCC1 |
| 2000 | 50.1 | 23 | 63 | COc1ccc2c(OC)cc(C(=O)Nc3cc(B(O)O)cc(C(=O)N(C)C)c3)nc2c1 |
| 2000 | > 100 | > 44 | > 107 | CNC(=O)c1cc(NC(=O)c2cc(OC)c3ccc(OC)cc3n2)cc(B(O)O)c1 |
| 200 | 0.398 | 2 | 2.7 | CNC(=O)[C@@H](NC(=O)c1cc(NC(=O)c2nccc3ccccc23)cc(B(O)O)c1)C1CCCCC1 |
| 316 | 10 | 37 | 78 | CNC(=O)[C@H](NC(=O)c1cc(NC(=O)c2cc(OC)c3ccc(OC)cc3n2)cc(B(O)O)c1)C1CCCCC1 |
| 31600 | 31.6 | 0.8 | 0.8 | CNC(=O)[C@H](NC(=O)c1cc(NC(=O)c2nc(C)ncc2OC)cc(B(O)O)c1)C1CCCCC1 |
